The nature of series [1]: Inhibition of NF-kappaB (unknown origin) assessed as decrease in NF-kappaB/DNA interaction using 32P-labeled target NF-kappaB double-stranded oligonucleotide after 30 mins by EMSA. Also noted: species or system Homo sapiens. The gist of the method:
(§1)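 Purified NF-κB p50 (0.1 µl/20 µl, 50 gsu) was combined with 0.25 ng of ³²P-labeled double-stranded NF-κB consensus oligonucleotide. Bound 30 min at room temperature, then run on 6% polyacrylamide in 0.25× TBE at 200 V. IC₅₀ is 50% inhibition of the complex.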
Background: Mobility shift assays separate free from complexed probe on a gel.

A further series concerns IB3-1. The series can be described thus: Antiproliferative activity against human IB3-1 cells after 2 days by cell counting analysis. The series is classed as cell-based. The settings on record: IB3-1, 48 h. The gist of the method: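 IB3-1 cells from a CF patient (ΔF508/W1282X), immortalized with adeno12/SV40, grown in LHC-8 with 5% FBS and no gentamycin at 37°C/5% CO₂. Treated at 12.5, 25, 50, 100, 200 and 800 µM. Cells counted by Coulter counter after 2 days, with untreated cells in log phase. IC₅₀ is the concentration giving 50% inhibition of cell growth.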

The species named for series [2] is Homo sapiens. The series can be described thus: Inhibition of NF-kappaB (unknown origin) assessed as decrease in NF-kappaB/DNA interaction at 12.5 to 100 uM using 32P-labeled target NF-kappaB double-stranded oligonucleotide after 30 mins by EMSA. In a few lines: as §1
Series [3] is filed under the species Homo sapiens. Description: Inhibition of NF-kappaB (unknown origin) assessed as decrease in NF-kappaB/DNA interaction at 12.5 uM using 32P-labeled target NF-kappaB double-stranded oligonucleotide after 30 mins by EMSA.
Series [4] concerns Salmon testes DNA. Description: Induction of damage in salmon testes DNA at 100 uM in presence of 2.5 to 7.5 J/cm2 UVA irradiation by ethidium bromide dye-based agarose gel electrophoresis analysis. The series is classed as nucleic-acid assay. The settings on record: salmonidae.
Series [5] concerns Salmonella typhimurium. Description: Genotoxicity in Salmonella typhimurium TA98 assessed as revertant colonies at 5 uL/plate in absence of Sprague-Dawley rat S9 metabolic activation after 72 hrs by Ames test (reference value: 1). The series is classed as toxicity, organism-based. The settings on record: salmonella enterica subsp. enterica serovar typhimurium. (The Ames test uses bacterial strains that need an amino acid and regain growth without it when mutated back.)

Series [6] deals with Salmonella typhimurium. Description: Genotoxicity in Salmonella typhimurium TA98 assessed as revertant colonies at 1 uL/plate in absence of Sprague-Dawley rat S9 metabolic activation after 72 hrs by Ames test (reference value: 1). The series is classed as toxicity, organism-based. The settings on record: salmonella enterica subsp. enterica serovar typhimurium.
Series [7] has as its system Salmonella typhimurium. Description: Genotoxicity in Salmonella typhimurium TA98 assessed as revertant colonies at 10 uL/plate in absence of Sprague-Dawley rat S9 metabolic activation after 72 hrs by Ames test (reference value: 1). The series is classed as toxicity, organism-based. The settings on record: salmonella enterica subsp. enterica serovar typhimurium.
The test system of series [8] is Salmonella typhimurium. Description: Genotoxicity in Salmonella typhimurium TA98 assessed as revertant colonies at 50 uL/plate in absence of Sprague-Dawley rat S9 metabolic activation after 72 hrs by Ames test (reference value: 1). The series is classed as toxicity, organism-based. The settings on record: salmonella enterica subsp. enterica serovar typhimurium.
Series [9] deals with Salmonella typhimurium. The series can be described thus: Genotoxicity in Salmonella typhimurium TA98 assessed as revertant colonies at 100 uL/plate in absence of Sprague-Dawley rat S9 metabolic activation after 72 hrs by Ames test (reference value: 1). The series is classed as toxicity, organism-based. As to conditions: salmonella enterica subsp. enterica serovar typhimurium.

Series [10] relates to Salmonella typhimurium. Description: Genotoxicity in Salmonella typhimurium TA98 assessed as revertant colonies at 1 uL/plate in presence of Sprague-Dawley rat S9 metabolic activation after 72 hrs by Ames test (reference value: 1). The settings on record: salmonella enterica subsp. enterica serovar typhimurium. The series is classed as toxicity, organism-based.
Series [11] relates to Salmonella typhimurium. The series can be described thus: Genotoxicity in Salmonella typhimurium TA98 assessed as revertant colonies at 5 uL/plate in presence of Sprague-Dawley rat S9 metabolic activation after 72 hrs by Ames test (reference value: 1). The series is classed as toxicity, organism-based. The settings on record: salmonella enterica subsp. enterica serovar typhimurium.

Series [12] concerns Salmonella typhimurium. Description: Genotoxicity in Salmonella typhimurium TA98 assessed as revertant colonies at 10 uL/plate in presence of Sprague-Dawley rat S9 metabolic activation after 72 hrs by Ames test (reference value: 1). The series is classed as toxicity, organism-based. As to conditions: salmonella enterica subsp. enterica serovar typhimurium.
Series [13] has as its system Salmonella typhimurium. The series can be described thus: Genotoxicity in Salmonella typhimurium TA98 assessed as revertant colonies at 50 uL/plate in presence of Sprague-Dawley rat S9 metabolic activation after 72 hrs by Ames test (reference value: 1). The series is classed as toxicity, organism-based. The settings on record: salmonella enterica subsp. enterica serovar typhimurium.

Series [14] relates to Salmonella typhimurium. Description: Genotoxicity in Salmonella typhimurium TA98 assessed as revertant colonies at 100 uL/plate in presence of Sprague-Dawley rat S9 metabolic activation after 72 hrs by Ames test (reference value: 1). It counts as toxicity, organism-based. The settings on record: salmonella enterica subsp. enterica serovar typhimurium.
Series [15] relates to Salmonella typhimurium. Description: Genotoxicity in Salmonella typhimurium TA100 assessed as revertant colonies at 1 uL/plate in absence of Sprague-Dawley rat S9 metabolic activation after 72 hrs by Ames test (reference value: 1). The series is classed as toxicity, organism-based. The settings on record: salmonella enterica subsp. enterica serovar typhimurium.
Series [16] deals with Salmonella typhimurium. The series can be described thus: Genotoxicity in Salmonella typhimurium TA100 assessed as revertant colonies at 5 uL/plate in absence of Sprague-Dawley rat S9 metabolic activation after 72 hrs by Ames test (reference value: 1). It counts as toxicity, organism-based. As to conditions: salmonella enterica subsp. enterica serovar typhimurium.
The test system of series [17] is Salmonella typhimurium. Description: Genotoxicity in Salmonella typhimurium TA100 assessed as revertant colonies at 10 uL/plate in absence of Sprague-Dawley rat S9 metabolic activation after 72 hrs by Ames test (reference value: 1). As to conditions: salmonella enterica subsp. enterica serovar typhimurium. It counts as toxicity, organism-based.
The test system of series [18] is Salmonella typhimurium. The series can be described thus: Genotoxicity in Salmonella typhimurium TA100 assessed as revertant colonies at 50 uL/plate in absence of Sprague-Dawley rat S9 metabolic activation after 72 hrs by Ames test (reference value: 1). It counts as toxicity, organism-based. The settings on record: salmonella enterica subsp. enterica serovar typhimurium.

Series [19] concerns Salmonella typhimurium. Description: Genotoxicity in Salmonella typhimurium TA100 assessed as revertant colonies at 100 uL/plate in absence of Sprague-Dawley rat S9 metabolic activation after 72 hrs by Ames test (reference value: 1). It counts as toxicity, organism-based. As to conditions: salmonella enterica subsp. enterica serovar typhimurium.
The test system of series [20] is Salmonella typhimurium. The series can be described thus: Genotoxicity in Salmonella typhimurium TA100 assessed as revertant colonies at 1 uL/plate in presence of Sprague-Dawley rat S9 metabolic activation after 72 hrs by Ames test (reference value: 1). The series is classed as toxicity, organism-based. As to conditions: salmonella enterica subsp. enterica serovar typhimurium.

Series [21] relates to Salmonella typhimurium. Description: Genotoxicity in Salmonella typhimurium TA100 assessed as revertant colonies at 5 uL/plate in presence of Sprague-Dawley rat S9 metabolic activation after 72 hrs by Ames test (reference value: 1). It counts as toxicity, organism-based. The settings on record: salmonella enterica subsp. enterica serovar typhimurium.
Series [22] concerns Salmonella typhimurium. Description: Genotoxicity in Salmonella typhimurium TA100 assessed as revertant colonies at 10 uL/plate in presence of Sprague-Dawley rat S9 metabolic activation after 72 hrs by Ames test (reference value: 1). It counts as toxicity, organism-based. As to conditions: salmonella enterica subsp. enterica serovar typhimurium.
For series [23], the system named is Salmonella typhimurium. Description: Genotoxicity in Salmonella typhimurium TA100 assessed as revertant colonies at 50 uL/plate in presence of Sprague-Dawley rat S9 metabolic activation after 72 hrs by Ames test (reference value: 1). The series is classed as toxicity, organism-based. As to conditions: salmonella enterica subsp. enterica serovar typhimurium.
For series [24], the system named is Salmonella typhimurium. The series can be described thus: Genotoxicity in Salmonella typhimurium TA100 assessed as revertant colonies at 100 uL/plate in presence of Sprague-Dawley rat S9 metabolic activation after 72 hrs by Ames test (reference value: 1). As to conditions: salmonella enterica subsp. enterica serovar typhimurium. The series is classed as toxicity, organism-based.

Series [25] has as its system Salmon testes DNA. Description: Induction of damage in salmon testes DNA at 100 uM in absence of 2.5 to 7.5 J/cm2 UVA irradiation by ethidium bromide dye-based agarose gel electrophoresis analysis. It counts as nucleic-acid assay. As to conditions: salmonidae.

pIC50: −log10 of the molar value. Active and inactive are the calls of the source. The calls are words filed in the database; no cut-off is given here.

One may read the pIC50 as −log10 of the IC50, conventionally taken in molar units. Regarding `CCCc1cc(=O)oc2c1cc(CC)c1occ(C)c12`, the negative logarithm of the IC50 (pIC50) was 4.70 in [1] and 3.79 with IB3-1. Moreover, in the series filed under Homo sapiens [2], the inhibition result is “Active”.
On to `CCc1cc2c(C)cc(=O)oc2c2c(C)coc12`, for which the figures for the negative logarithm of the IC50 (pIC50) (in series [1]; with IB3-1) were 4.62 and less than 3.70, respectively. Further, the inhibition entry in the series listed under Homo sapiens [2] is “Active”.
Consider `CCc1cc(=O)oc2c1cc(CC)c1occ(C)c12`, for which the pIC50 is 4.75 in series [1] and less than 3.70 in the series on IB3-1. In the series filed under Homo sapiens [2], the inhibition entry was “Active”.
With `CCc1cc(=O)oc2c1cc(C)c1occ(C)c12`, the inhibition result in the series listed under Homo sapiens [3] and in the series listed under Homo sapiens [2] was “Active” in each case. Besides, the pIC50 in [1] was 5.10; in the series with IB3-1, 4.30.
Take `Cc1cc(=O)oc2c1cc(C)c1occ(C)c12`: the result in the series with Salmon testes DNA [4] and in the series on Salmon testes DNA [25] was Active. The T/C in the series on Salmonella typhimurium [5] came to 0.63; in the series with Salmonella typhimurium [6], 1.03; with Salmonella typhimurium [7] it was 1.16; with Salmonella typhimurium [8] it was 0.97; in the series with Salmonella typhimurium [9], 1.22; in the series with Salmonella typhimurium [10], 0.75. The T/C with Salmonella typhimurium [11] was 1.9; with Salmonella typhimurium [12], 4.5; in the series with Salmonella typhimurium [13], 8.25; in the series with Salmonella typhimurium [14] it was 6.86; in the series with Salmonella typhimurium [15] it was 0.99; with Salmonella typhimurium [16] it was 1.03. The T/C in the series with Salmonella typhimurium [17] is recorded as 1.06; with Salmonella typhimurium [18] it was 1.09; with Salmonella typhimurium [19], 1.03; in the series with Salmonella typhimurium [20], 1.1; in the series with Salmonella typhimurium [21], 1; in the series on Salmonella typhimurium [22] it was 1.04. For the same compound, the values for the T/C in the series with Salmonella typhimurium [23] and in the series on Salmonella typhimurium [24] were 1.16 and 2.52, respectively. In addition, the inhibition result in the series listed under Homo sapiens [2] was “Active”.
For the compound `CCCc1cc(=O)oc2c1cc(C)c1occ(C)c12`, the pIC50 in series [1] was 4.66; in the series on IB3-1, 3.70. Also, the inhibition result in the series filed under Homo sapiens [2] is “Active”.
As to `Cc1cc2c(C(C)C)cc(=O)oc2c2c(C)coc12`, the pIC50 in series [1] is 4.72; in the series with IB3-1 it was less than 3.70. Further, the inhibition result in the series listed under Homo sapiens [2] was “Active”.

Values taken from ChEMBL document CHEMBL4152196, “Design, synthesis and biological evaluation of novel trimethylangelicin analogues targeting nuclear factor kB (NF-kB)” (Eur J Med Chem, 2018).
